pIC50: −log10 of the molar value. Active and inactive are the calls of the source.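 The calls were made as follows: active = IMP-1 enzyme inhibition with IC50 of 10 µM or lower; inactive = IC50 above 10 µM.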
Molecular target: metallo-beta-lactamase IMP-1 (Pseudomonas aeruginosa)
Test: IMP-1 metallo-beta-lactamase inhibitors, IC50, late-stage follow-up, selectivity assay, biochemical, absorbance (AID 624085)
Conditions: purified IMP-1, nitrocefin hydrolysis, epi-absorbance
In short: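 Material: purified IMP-1 metallo-beta-lactamase enzyme. Reagent: nitrocefin substrate. Dosing: dilution series per compound, highest nominal amount 60 µM. Timing: 15 min compound–enzyme pre-incubation, then 25 min substrate reaction at 25 °C. Signal: fluorescence quench readout, 480/530 nm, EDTA-stopped. Controls: wells lacking enzyme. Repeats: triplicate wells per concentration. Format: White microtiter plates.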

| SMILES | pIC50 | IC50 |
| --- | --- | --- |
| CN1CCN(NC(=O)CN2C(=O)/C(=C/c3c(Cl)ccc(Cl)c3Cl)SC2=S)CC1 | 5.52 | – |
| CN1CCN(NC(=O)CN2C(=O)/C(=C/c3c(Cl)cccc3Cl)SC2=S)CC1 | – | inactive |

Reference: PubChem BioAssay AID624085 (The Scripps Research Institute Molecular Screening Center, 2012)
